Assay outcomes deposited in PubChem by several laboratories.
Compounds with a hit are over-represented: about 0.68% of the library has one in this group of screens.
TNAP act hi DEA = TNAP (human) activation, high acceptor; 200,000 tested, under 10 active; purified TNAP, CDP-star luminescence, 1 M DEA, 30 min; stronger effect = higher value; 0 = EDTA background, 1 = DMSO-only activity; activation factor at 20 µM; P05186; AID 1136;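 active means activation factor at least 2 at 20 µM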
Target sequence (P05186 whole entry, looked up): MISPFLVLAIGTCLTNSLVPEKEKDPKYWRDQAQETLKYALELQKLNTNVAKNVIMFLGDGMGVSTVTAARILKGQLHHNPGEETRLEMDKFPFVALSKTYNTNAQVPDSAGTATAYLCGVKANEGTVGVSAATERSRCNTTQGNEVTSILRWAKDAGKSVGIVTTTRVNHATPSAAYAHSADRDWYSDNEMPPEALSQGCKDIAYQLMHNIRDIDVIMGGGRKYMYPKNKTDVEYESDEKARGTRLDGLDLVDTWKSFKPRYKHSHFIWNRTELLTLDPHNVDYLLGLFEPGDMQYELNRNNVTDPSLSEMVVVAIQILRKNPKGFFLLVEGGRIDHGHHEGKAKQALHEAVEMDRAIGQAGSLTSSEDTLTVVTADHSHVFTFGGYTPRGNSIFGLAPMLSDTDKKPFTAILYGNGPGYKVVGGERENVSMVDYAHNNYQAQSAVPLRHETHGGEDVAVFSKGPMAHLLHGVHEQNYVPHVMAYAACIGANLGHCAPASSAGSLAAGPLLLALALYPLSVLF
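Control set: EDTA negative control, DMSO positive control / Assay system: human TNAP / Quantity: TNAP 1/800 final / Evaluation: TNAP activation factor scaled between EDTA and DMSO control wells / Measured by: luminescent substrate turnover signal / Compound dosing: one dose, 20 µM / Times: 30 min enzyme reaction at room temperature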
Furin inh = human furin inhibition; purified furin, fluorogenic substrate cleavage; inhibition, % at 20 µM or 30 µM; 220,000 compounds, 0.061% hits; in the data active means inhibition above about 25%
HMGR II inh = blocks class II HMG-CoA reductase of Enterococcus faecalis | purified E. faecalis HMGR, NADPH absorbance 340 nm kinetic | inhibition, % at 10 µM | 190,000 compounds, 0.41% hits;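 active means inhibition above a set limit, the median over all tested compounds plus 3 SD, cut at about 9.5% in these data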;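 further: enzyme runs in reverse so mevalonate oxidation gives rising NADPH absorbance; 0% = complete reaction with DMSO and 100% = background rate lacking mevalonate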
TNAP inh noacc = blocks human TNAP activity with no phosphate acceptor present | purified TNAP, CDP-star luminescence, 30 min | inhibition, % at 20 µM | P05186 | 200,000 compounds, 0.26% hits;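 active means tissue-nonspecific alkaline phosphatase inhibition above about 50% at 20 µM in the single-dose screen, limit read from the data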;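 further: 0% = DMSO negative control and 100% = EDTA positive control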
TNAP inh hi DEA = inhibitors of human TNAP at high phosphate acceptor concentration. 200,000 compounds, 0.03% hits. purified TNAP, CDP-star luminescence, 1 M DEA. inhibition, % at 20 µM. P05186;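 active means over 50% inhibition of tissue-nonspecific alkaline phosphatase at 20 µM in the single-dose screen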;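 further: plate controls were DMSO wells for no effect and EDTA-quenched wells as full inhibition for full effect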
Pf gametocyte = P. falciparum stage V gametocyte viability inhibition | P. falciparum stage V gametocytes, ATP luminescence, 24 h | inhibition, % at 10.9 µM | 150,000 compounds, 0.065% hits | AID 743093;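 active means inhibition above the mean plus 3 SD of compounds within the control limits, set per campaign, cut at about 38% in these data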;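 further: 0% = DMSO wells and 100% = medium only without gametocytes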
* hit, by the source's call; . = not tested or not shown.

SMILES	TNAP act hi DEA	Furin inh	HMGR II inh	TNAP inh noacc	TNAP inh hi DEA	Pf gametocyte
Cc1ccc(COc2ccsc2C(=O)NNC(N)=S)cc1	1	-11	-1	-137	-5	9
N#CC1=C(N)Oc2n[nH]c(-c3ccc(F)cc3)c2C1c1cccnc1 (centres undefined)	1	-7	2	22	0	-6
CC(=O)Nc1ccc(OCC(O)Cn2c(C(C)C)nc3ccccc32)cc1 (centres undefined)	1	-10	11*	-4	-4	-15
CCOc1cc(C=C2C(=O)c3ccccc3C2=O)ccc1OCC(=O)Nc1ccc(C)cc1	1	-11	3	1	-1	.
O=C1OC(c2cccc([N+](=O)[O-])c2)C2(CCCC2)C(=O)C12CCCCC2 (centres undefined)	1.1	-14	-6	-4	-5	.
CC(C)=CCc1c(O)ccc2c1OC(c1ccc(O)c(O)c1)CC2=O (centres undefined)	1	-30	-1	54*	-2	.
CNC(=O)C1CC(=O)N(CCCc2ccccc2)C(=Nc2ccccc2)S1 (centres undefined)	1	-19	-2	-3	0	-3
Cc1cc(-c2ccc([N+](=O)[O-])cc2)nc2ccccc12	1	-6	0	-5	-4	-23
CC(C)CC1c2[nH]c3ccccc3c2CCN1CCCn1cccn1 (centres undefined)	1	-30	-2	-12	-5	20
CCn1c(-c2ccc(C)cc2)n[nH]c1=S	1	-19	-2	52*	3	.
COc1ccc(/C=C(/C#N)S(=O)(=O)c2ccc(C)cc2)cc1	1.1	1	40*	-16	-5	6
Cc1sc2ncnc(SCC(=O)NC(C)C(C)C)c2c1C (centres undefined)	1	-8	0	-15	-4	.
Cc1cc(C)nc(SCCn2c(N3CCOCC3)nc3c2c(=O)[nH]c(=O)n3C)n1	1.1	-6	12*	-7	-5	-9
Cc1cc(C)cc(C(=O)Nc2ccc3[nH]c(=O)[nH]c3c2)c1	1	-25	0	-4	-2	15
O=C(O)CCCCCn1c(SCC(=O)c2ccc(O)c(O)c2)nc2ccsc2c1=O	0.7	-2	13*	94*	28	6
CCOC(=O)/C(C#N)=C\C1=C(N2CCOCC2)CC(C)(C)OC1	0.9	-12	8	-2	8	7
COc1ccc(C)cc1N1C(=N)/C(=C2/Nc3ccccc3S2)C(c2ccccc2)C1=O (centres undefined)	1	-14	-3	-1	3	.
Oc1ccc(Nc2ccnc3cc(Cl)ccc23)cc1	.	3	.	.	.	.
Cc1cccc(NC(=S)NCc2ccc3c(c2)OCO3)c1C	1.1	-11	-3	-7	-10	.
Cc1ccc(-c2nnn(CC(=O)N3CCCCC3)n2)o1	1	-29	-3	-8	1	.
CN(Cc1cnn(C)c1)C(=O)c1cc(COc2c(F)cccc2F)on1	1.1	-30	-3	-10	-8	-15
COc1cc(C(=O)Nc2ccc(-c3nnc(-c4ccco4)o3)cc2)cc(OC)c1OC	1	30*	-7	-8	-1	.
O=c1c(OC2OC(CO)C(O)C(O)C2O)c(-c2ccc(O)c(O)c2)oc2cc(O)cc(O)c12 (centres undefined)	0.9	-10	16*	40	14	-30
O=C(CN1C(=O)C2CC=CCC2C1=O)Nc1nnc(SCc2ccc(F)cc2)s1 (centres undefined)	1	-23	0	-5	0	.
COc1ccc(C2C(C(=O)N3CCCCC3)CC(=O)N2c2ccc(OC)cc2)cc1 (centres undefined)	1	-32	-3	-2	4	.
SMILES	TNAP act hi DEA	Furin inh	HMGR II inh	TNAP inh noacc	TNAP inh hi DEA	Pf gametocyte
Clc1ccccc1CSc1nncn1NC/C=C/c1ccccc1	1	-9	0	-14	-4	-46
COc1ccc(NC(=O)Nc2cccc(NC(C)=O)c2)c(OC)c1	1.1	-30	-1	-10	-6	-21
COC(=O)c1ccc(Cn2nc(C)c(Cl)c2C)o1	1.1	29*	-1	-8	-5	.
CCOC(=O)c1nnn(-c2ccc(OC)cc2)c1N	1.1	-22	15*	-13	-5	.
C[C@](N)(Cc1ccc(O)c(O)c1)C(=O)O	1	-13	-6	54*	5	.
O=C(CCCn1c(SCC(=O)c2ccc(O)c(O)c2)nc2ccccc2c1=O)NCC1CCCO1 (centres undefined)	0.9	-14	2	96*	11	6
CCOCC(=O)OCC(=O)Nc1cc(OC)c([N+](=O)[O-])cc1C	1	-20	21*	-8	-2	-26
CCN(CC)C(=O)c1[nH]cnc1C(=O)N[C@@H](CC(C)C)C(=O)OCc1ccccc1	1.1	-24	6	-1	-6	13
O=C1C2C3C=CC(C3)C2C(=O)N1c1n[nH]c(-c2cccnc2)n1 (centres undefined)	1	7	2	59*	-2	9
Cc1[nH]n(S(=O)(=O)c2ccccc2)c(=O)c1N=Nc1cccc(Cl)c1	.	.	.	.	.	-5
CSc1nc(NNC=O)cc(Oc2ccc(NC(C)=O)cc2)n1	.	.	.	.	.	4
O=C1C=C(c2ccccc2)OC2(CCCC2)O1	1.1	-16	4	-12	-7	-24
Cc1cccc(NC(=O)C2CCCN2C(=O)NC2CCCCC2)c1 (centres undefined)	1	-20	-3	-1	-5	.
O=S(=O)(Nc1ccc(-c2cn3ccccc3n2)cc1)c1ccccc1	.	-24	.	.	.	-14
O=[N+]([O-])c1ccc(N2CCCCC2)c(-c2nn[nH]n2)c1	0.9	-23	14*	11	10	-5
CC1(C)CC(=O)c2c(-c3cccs3)n[nH]c2C1	0.9	-13	-4	88*	8	-11
O=C1C2CC=CCC2C(=O)N1c1n[nH]c(CCc2ccccc2)n1 (centres undefined)	1	-13	-1	79*	2	.
CC1CCN(S(=O)(=O)c2ccc(N=NC3=C(O)CC(C)(C)CC3=O)cc2)CC1	0.8	-18	3	9	19	44*
O=C(CCCN1CC=C(n2c(=O)[nH]c3ccccc32)CC1)c1ccc(F)cc1	0.9	-16	-5	63*	7	.
COc1ccc(NC(=O)c2oc3ccccc3c2NC(=O)C2CC2)cc1	1	-11	11*	-6	0	-31
O=C(Cc1ccccc1)N/N=C/c1ccc[nH]1	.	1	.	.	.	-3
COc1cc(/C(C)=N/NC(=O)CN2CCN(S(=O)(=O)c3ccc(C)cc3)CC2)ccc1O	.	-26	.	.	.	39*
N#CC1=C(N)Oc2n[nH]c(-c3ccccc3)c2C1c1ccncc1 (centres undefined)	1	-21	-3	53*	-3	.
Cc1ccc(C(=O)N/C(=C\c2cccs2)C(=O)NCCc2c[nH]c3ccccc23)cc1	1	-7	-8	4	3	12
